Data: ChEMBL document CHEMBL1165950, “Design and synthesis of new potent anticancer pyrazoles with high FLT3 kinase inhibitory selectivity” (Bioorg Med Chem, 2010)

Key:
Format in all cases: functional
MDA-MB-231 [1] = experiment: Cytotoxicity against human MDA-MB-231 cells assessed as cell growth at 0.001 uM after 48 hrs by sulforhodamine B assay; conditions: MDA-MB-231, 48 h, read-out: Activity
OVCAR-3 [2] = experiment: Cytotoxicity against human OVCAR-3 cells assessed as cell growth at 10 uM; conditions: read-out: Activity
Method in brief: (§1)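 NCI-60 screen: cells grown in RPMI 1640 with 5% FBS and 2 mM L-glutamine, plated at 5000–40,000 cells/well according to doubling time, and preincubated 24 h at 37 °C, 5% CO2. The single 10 µM dose (DMSO stock) was added, then incubated 48 h. Cells were TCA-fixed and stained with 0.4% SRB, read at 515 nm, and growth % calculated against time-zero and control plates.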

SF-539 = experiment: Cytotoxicity against human SF539 cells assessed as cell growth at 10 uM after 48 hrs by sulforhodamine B assay; conditions: SF-539, 48 h, read-out: Activity
HOP-92 = experiment: Cytotoxicity against human HOP92 cells assessed as cell growth at 100 nM after 48 hrs by sulforhodamine B assay; conditions: HOP-92, 48 h, read-out: Activity
SN12C [3] = experiment: Cytotoxicity against human SN12C cells assessed as cell growth at 10 uM after 48 hrs by sulforhodamine B assay; conditions: read-out: Activity
HT-29 [4] = experiment: Cytotoxicity against human HT-29 cells assessed as cell growth at 1 uM after 48 hrs by sulforhodamine B assay; conditions: HT-29, 48 h, read-out: Activity
NCI-H460 = experiment: Cytotoxicity against human NCI-H460 cells assessed as cell growth at 100 nM after 48 hrs by sulforhodamine B assay; conditions: NCI-H460, 48 h, read-out: Activity
T47D [5] = experiment: Growth inhibition of human T47D cells after 48 hrs by sulforhodamine B assay
Method in brief: (§2)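 NCI 60-cell screen, five-dose mode. Cells grown in RPMI 1640 with 5% FBS and 2 mM L-glutamine and plated at 5000-40,000 cells/well according to doubling time. After 24 h preincubation, a Tz plate was TCA-fixed. Five concentrations (10-fold or 1/2 log dilutions) were applied for 48 h at 37 °C. SRB staining read at 515 nm. IC50 taken from [(Ti-Tz)/(C-Tz)]×100 = 50.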

OVCAR-3 [6] = experiment: Cytotoxicity against human OVCAR-3 cells assessed as cell growth at 10 uM after 48 hrs by sulforhodamine B assay; conditions: OVCAR-3, 48 h, read-out: Activity
UACC-62 = experiment: Cytotoxicity against human UACC62 cells assessed as cell growth at 0.01 uM after 48 hrs by sulforhodamine B assay; conditions: UACC-62, 48 h, read-out: Activity
BT-549 [7] = experiment: Cytotoxicity against human BT549 cells assessed as cell growth at 0.001 uM after 48 hrs by sulforhodamine B assay; conditions: BT-549, 48 h, read-out: Activity
Method in brief: (§3)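 NCI-60 five-dose screen. Cells were grown in RPMI 1640 with 5% FBS and 2 mM L-glutamine, plated at 5000–40,000 cells/well and preincubated for 24 h. Time-zero plates were TCA-fixed. DMSO-solubilized drug was added at five concentrations (10-fold or ½-log serial dilutions) for 48 h at 37 °C, 5% CO2. Cells were TCA-fixed, stained with 0.4% SRB and read at 515 nm. Percent growth used time-zero, control and test absorbances.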

LOX IMVI = experiment: Cytotoxicity against human LOXIMVI cells assessed as cell growth at 0.01 uM after 48 hrs by sulforhodamine B assay; conditions: read-out: Activity
786-0 = experiment: Cytotoxicity against human 786-0 cells assessed as cell growth at 0.001 uM after 48 hrs by sulforhodamine B assay; conditions: 786-0, 48 h, read-out: Activity; method in brief: as §3
MDA-MB-435 = experiment: Cytotoxicity against human MDA-MB-435 cells assessed as cell growth at 10 uM after 48 hrs by sulforhodamine B assay; conditions: MDA-MB-435, 48 h, read-out: Activity
OVCAR-8 = experiment: Cytotoxicity against human OVCAR8 cells assessed as cell growth at 0.001 uM after 48 hrs by sulforhodamine B assay; conditions: OVCAR-8, 48 h, read-out: Activity
MCF7 = experiment: Cytotoxicity against human MCF7 cells assessed as cell growth at 10 uM; conditions: read-out: Activity; method in brief: as §1
UO-31 = experiment: Growth inhibition of human UO31 cells after 48 hrs by sulforhodamine B assay; conditions: UO-31, 48 h; for CC50: read-out: LC50 (the source's name); method in brief: as §2
MDA-MB-231 [8] = experiment: Growth inhibition of human MDA-MB-231 cells after 48 hrs by sulforhodamine B assay; conditions: MDA-MB-231, 48 h; method in brief: as §2
SK-MEL-2 = experiment: Cytotoxicity against human SK-MEL-2 cells assessed as cell growth at 10 uM after 48 hrs by sulforhodamine B assay; conditions: SK-MEL-2, 48 h, read-out: Activity
SNB-75 = experiment: Cytotoxicity against human SNB75 cells assessed as cell growth at 10 uM after 48 hrs by sulforhodamine B assay; conditions: SNB-75, 48 h, read-out: Activity
HL-60(TB) [9] = experiment: Cytotoxicity against human HL-60(TB) cells assessed as cell growth at 100 nM after 48 hrs by sulforhodamine B assay; conditions: HL-60, 48 h, read-out: Activity
Method in brief: (§4)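 NCI 60-cell panel. Cells are grown in RPMI 1640 with 5% FBS and 2 mM L-glutamine, seeded at 5000–40,000 cells/well according to doubling time, and preincubated 24 h. Time-zero plates are TCA-fixed. Compound from DMSO stock is given at five 10-fold or 1/2-log concentrations for 48 h at 37 °C, 5% CO2. Suspension cells are fixed with 80% TCA (final 16%) and SRB-stained, with absorbance at 515 nm. Percent growth is derived from Tz, control and test readings.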

BT-549 [10] = experiment: Cytotoxicity against human BT549 cells assessed as cell growth at 10 uM after 48 hrs by sulforhodamine B assay; conditions: BT-549, 48 h, read-out: Activity; method in brief: as §3
A549 = experiment: Cytotoxicity against human A549 cells assessed as cell growth at 10 uM after 48 hrs by sulforhodamine B assay; conditions: A549, 48 h, read-out: Activity; method in brief: as §3
NCI-H23 = experiment: Cytotoxicity against human NCI-H23 cells assessed as cell growth at 0.01 uM after 48 hrs by sulforhodamine B assay; conditions: NCI-H23, 48 h, read-out: Activity
HT-29 [11] = experiment: Cytotoxicity against human HT-29 cells assessed as cell growth at 10 uM; conditions: read-out: Activity
Method in brief: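 Single-dose NCI-60 screen at 10 µM. Cells were grown in RPMI 1640 with 5% FBS and 2 mM L-glutamine, then treated for 48 h at 37 °C. Protein was measured by SRB staining with absorbance at 515 nm. Percentage growth was recorded, and inhibition percentage was calculated as 100 minus growth percentage.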

HL-60(TB) [12] = experiment: Cytotoxicity against human HL-60(TB) cells assessed as cell growth at 0.001 uM after 48 hrs by sulforhodamine B assay; conditions: HL-60, 48 h, read-out: Activity; method in brief: as §4
SN12C [13] = experiment: Cytotoxicity against human SN12C cells assessed as cell growth at 10 uM; conditions: read-out: Activity; method in brief: as §1
T47D [14] = experiment: Cytotoxicity against human T47D cells assessed as cell growth at 100 nM after 48 hrs by sulforhodamine B assay; conditions: read-out: Activity

COc1cc(C)cc(-c2c(-c3ccnc(-c4ccc(C(C)=O)cc4)c3)cnn2CC#N)c1
growth at 0.001 µM (MDA-MB-231 [1]): 99% | growth at 10 µM (OVCAR-3 [2]): 100% | growth at 10 µM (SF-539): -34% | growth at 0.1 µM (HOP-92): 61% | growth at 10 µM (SN12C [3]): 34% | growth at 1 µM (HT-29 [4]): 7% | growth at 0.1 µM (NCI-H460): 87% | GI50 (T47D [5]): 2.42 µM | LC50 (T47D [5]): > 100 µM | TGI (T47D [5]): 8.02 µM | growth at 10 µM (OVCAR-3 [6]): -17% | growth at 0.01 µM (UACC-62): 88% | growth at 0.001 µM (BT-549 [7]): 96% | growth at 0.01 µM (LOX IMVI): 105% | growth at 0.001 µM (786-0): 102% | growth at 10 µM (MDA-MB-435): 16% | growth at 0.001 µM (OVCAR-8): 103% | growth at 10 µM (MCF7): 21.9% | GI50 (UO-31): 2.61 µM | TGI (UO-31): > 100 µM | CC50 (UO-31): > 100 µM | GI50 (MDA-MB-231 [8]): 3.63 µM | LC50 (MDA-MB-231 [8]): > 100 µM | TGI (MDA-MB-231 [8]): > 100 µM | growth at 10 µM (SK-MEL-2): 20% | growth at 10 µM (SNB-75): 1% | growth at 0.1 µM (HL-60(TB) [9]): 88% | growth at 10 µM (BT-549 [10]): 24% | growth at 10 µM (A549): 30% | growth at 0.01 µM (NCI-H23): 95% | growth at 10 µM (HT-29 [11]): 15.2% | growth at 0.001 µM (HL-60(TB) [12]): 101% | growth at 10 µM (SN12C [13]): 66% | growth at 0.1 µM (T47D [14]): 87%

Cc1cc(O)cc(-c2nn(CC#N)cc2-c2ccnc(-c3ccc(Oc4ccccc4)cc3)c2)c1
growth at 0.001 µM (MDA-MB-231 [1]): 96% | growth at 10 µM (OVCAR-3 [2]): 96% | growth at 10 µM (SF-539): -85% | growth at 0.1 µM (HOP-92): 70% | growth at 10 µM (SN12C [3]): -87% | growth at 1 µM (HT-29 [4]): -65% | growth at 0.1 µM (NCI-H460): 99% | GI50 (T47D [5]): 2.04 µM | LC50 (T47D [5]): 39.1 µM | TGI (T47D [5]): 5.81 µM | growth at 10 µM (OVCAR-3 [6]): -100% | growth at 0.01 µM (UACC-62): 84% | growth at 0.001 µM (BT-549 [7]): 96% | growth at 0.01 µM (LOX IMVI): 101% | growth at 0.001 µM (786-0): 98% | growth at 10 µM (MDA-MB-435): -59% | growth at 0.001 µM (OVCAR-8): 96% | growth at 10 µM (MCF7): 18.4% | GI50 (UO-31): 2.18 µM | TGI (UO-31): 6.54 µM | CC50 (UO-31): 31.7 µM | GI50 (MDA-MB-231 [8]): 2.28 µM | LC50 (MDA-MB-231 [8]): 57.7 µM | TGI (MDA-MB-231 [8]): 7.33 µM | growth at 10 µM (SK-MEL-2): -81% | growth at 10 µM (SNB-75): -98% | growth at 0.1 µM (HL-60(TB) [9]): 92% | growth at 10 µM (BT-549 [10]): -81% | growth at 10 µM (A549): -71% | growth at 0.01 µM (NCI-H23): 93% | growth at 10 µM (HT-29 [11]): 0.27% | growth at 0.001 µM (HL-60(TB) [12]): 96% | growth at 10 µM (SN12C [13]): 60.2% | growth at 0.1 µM (T47D [14]): 84%
